Laboratory results reported in ChEMBL document CHEMBL1782040, “Exceptionally fast uptake and metabolism of cyanidin 3-glucoside by rat kidneys and liver” (J Nat Prod, 2011).

What was measured:
Liver [1] = assay: Drug uptake in Wistar rat liver assessed by assuming liver mass was 7 grams at 0.67 umol, iv after 5 mins by mass spectrometry analysis; type: ADME, organism-based; conditions: in vivo
Summary of the method: (§1)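 Fasted, anaesthetized rats received the anthocyanin in saline as a 0.67 μmol iliac-vein bolus (76 μM in plasma). They were sacrificed at 15 s, 1, 5 or 15 min, and plasma, kidneys, liver, urine and bile were collected. Anthocyanins were methanol-extracted, SPE-cleaned and quantified by MS (tandem MS for trace metabolites), then corrected for recovery measured on spiked blood, homogenates and urine. Amounts assume 8.8 mL plasma, 2.4 g kidney and 7.0 g liver, with urine and bile volumes measured.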

Liver [2] = assay: Metabolic stability in Wistar rat assessed as parent compound level in liver at 0.67 umol, iv after 1 min by mass spectrometry analysis; type: ADME, organism-based; conditions: in vivo; summary of the method: as §1
[3] = Metabolic stability in Wistar rat assessed as parent compound level in bile at 0.67 umol, iv after 15 mins by mass spectrometry analysis; type: ADME, organism-based; conditions: in vivo, 0.25 h; summary of the method: as §1
[4] = Drug uptake in Wistar rat liver at 0.67 umol, iv after 15 mins by mass spectrometry analysis; type: ADME, organism-based; conditions: read-out: Drug uptake; summary of the method: as §1
Liver [5] = assay: Metabolic stability in Wistar rat assessed as parent compound level in liver at 0.67 umol, iv after 15 mins by mass spectrometry analysis; type: ADME, organism-based; conditions: in vivo, 0.25 h; summary of the method: as §1
Nucleic Acid [6] = assay: Ratio of drug uptake in kidney to liver in Wistar rat assessed as cyanidin 3-glucoside level at 0.67 umol, iv after 15 mins by mass spectrometry analysis; conditions: in vivo, 0.25 h
Kidney [7] = assay: Metabolic stability in Wistar rat assessed as parent compound level in kidney at 0.67 umol, iv after 0.25 mins by mass spectrometry analysis; type: ADME, organism-based; conditions: in vivo, 15 s; summary of the method: as §1
[8] = Drug uptake in Wistar rat kidney at 0.67 umol, iv after 15 mins by mass spectrometry analysis; type: ADME, organism-based; conditions: read-out: Drug uptake
Summary of the method: (§2)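 Cyanidin 3-glucoside in saline was given as one iliac-vein injection (0.67 μmol) to fasting, anaesthetized rats, which were killed at 15 s, 1, 5 or 15 min. Kidneys were homogenized, extracted in methanol, cleaned up by SPE and analysed by LC-MS/MS.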

Liver [9] = assay: Drug uptake in Wistar rat liver assessed by assuming liver mass was 7 grams at 0.67 umol, iv after 0.25 mins by mass spectrometry analysis; type: ADME, organism-based; conditions: in vivo, 15 s
Summary of the method: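 Fasting, anaesthetized rats received cyanidin 3-glucoside in saline into the iliac vein (0.67 μmol) and were killed at 15 s, 1, 5 or 15 min. Liver homogenates were methanol-extracted, cleaned up by SPE and quantified by LC-MS/MS.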

Kidney [10] = assay: Metabolic stability in Wistar rat assessed as parent compound level in kidney at 0.67 umol, iv after 5 mins by mass spectrometry analysis; type: ADME, organism-based; conditions: in vivo; summary of the method: as §1
[11] = Drug uptake in Wistar rat liver at 0.67 umol, iv after 0.25 mins by mass spectrometry analysis; type: ADME, organism-based; conditions: read-out: Drug uptake; summary of the method: as §1
[12] = Drug uptake in Wistar rat liver at 0.67 umol, iv after 5 mins by mass spectrometry analysis; type: ADME, organism-based; conditions: read-out: Drug uptake; summary of the method: as §1
[13] = Drug uptake in Wistar rat kidney at 0.67 umol, iv after 1 min by mass spectrometry analysis; type: ADME, organism-based; conditions: read-out: Drug uptake; summary of the method: as §2
Kidney [14] = assay: Drug uptake in Wistar rat kidney assessed by assuming kidney mass was 2.4 gram at 0.67 umol, iv after 15 mins by mass spectrometry analysis; type: ADME, organism-based; conditions: in vivo, 0.25 h; summary of the method: as §2
Nucleic Acid [15] = assay: Ratio of drug uptake in kidney to liver in Wistar rat assessed as level at 0.67 umol, iv by mass spectrometry analysis; conditions: in vivo
Liver [16] = assay: Metabolic stability in Wistar rat assessed as parent compound level in liver at 0.67 umol, iv after 0.25 mins by mass spectrometry analysis; type: ADME, organism-based; conditions: in vivo, 15 s; summary of the method: as §1
[17] = Drug uptake in Wistar rat plasma at 0.67 umol, iv after 15 mins by mass spectrometry analysis; type: ADME, organism-based; summary of the method: as §1
Plasma [18] = assay: Metabolic stability in Wistar rat assessed as parent compound level in plasma at 0.67 umol, iv after 15 mins by mass spectrometry analysis; type: ADME, organism-based; conditions: in vivo, 0.25 h; summary of the method: as §1
Plasma [19] = assay: Metabolic stability in Wistar rat assessed as parent compound level in plasma at 0.67 umol, iv after 5 mins by mass spectrometry analysis; type: ADME, organism-based; conditions: in vivo; summary of the method: as §1
[20] = Drug excretion in Wistar rat bile at 0.67 umol, iv after 15 mins by mass spectrometry analysis; type: ADME, organism-based; conditions: read-out: Activity
Summary of the method: (§3)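 Cyanidin 3-glucoside in saline was injected into the iliac vein of fasting, anaesthetized rats (0.67 μmol; 76 μM in plasma). Urine and bile were collected to 15 min, and their volumes were measured. Anthocyanin levels were measured by LC-MS and corrected for recovery from spiked standards. Amounts are given per collected volume (n = 9 urine, n = 4 bile).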

Nucleic Acid [21] = assay: Ratio of drug uptake in urine to kidney in Wistar rat at 0.67 umol, iv after 15 mins by mass spectrometry analysis; type: ADME, organism-based; conditions: in vivo, 0.25 h
Summary of the method: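 Fasting anaesthetized rats got 0.67 μmol anthocyanin in saline into the iliac vein (about 76 μM in plasma) and were killed at 15 min. Urine (volume measured) and kidneys (2.4 g assumed) were extracted in methanol and cleaned by SPE. Analytes were quantified by LC-tandem MS, corrected for recovery from spiked matrices, n = 9 rats.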

Kidney [22] = assay: Drug uptake in Wistar rat kidney assessed by assuming kidney mass was 2.4 gram at 0.67 umol, iv after 0.25 mins by mass spectrometry analysis; type: ADME, organism-based; conditions: in vivo, 15 s; summary of the method: as §2
Kidney [23] = assay: Drug uptake in Wistar rat kidney assessed by assuming kidney mass was 2.4 gram at 0.67 umol, iv after 1 min by mass spectrometry analysis; type: ADME, organism-based; conditions: in vivo; summary of the method: as §2
[24] = Drug uptake in Wistar rat urine at 0.67 umol, iv after 15 mins by mass spectrometry analysis; type: ADME, organism-based; conditions: read-out: Drug uptake; summary of the method: as §1
Liver [25] = assay: Metabolic stability in Wistar rat assessed as parent compound level in liver at 0.67 umol, iv after 5 mins by mass spectrometry analysis; type: ADME, organism-based; conditions: in vivo; summary of the method: as §1
Nucleic Acid [26] = assay: Ratio of drug uptake in bile to liver in Wistar rat at 0.67 umol, iv after 15 mins by mass spectrometry analysis; type: ADME, organism-based; conditions: in vivo, 0.25 h
[27] = Drug uptake in Wistar rat bile at 0.67 umol, iv after 15 mins by mass spectrometry analysis; type: ADME, organism-based; conditions: read-out: Drug uptake; summary of the method: as §3
[28] = Drug uptake in Wistar rat bile assessed by assuming plasma volume was 8.8 mL at 0.67 umol, iv after 15 mins by mass spectrometry analysis; type: ADME, organism-based; conditions: in vivo, 0.25 h
Kidney [29] = assay: Metabolic stability in Wistar rat assessed as parent compound level in kidney at 0.67 umol, iv after 15 mins by mass spectrometry analysis; type: ADME, organism-based; conditions: in vivo, 0.25 h; summary of the method: as §1
[30] = Drug uptake in Wistar rat plasma at 0.67 umol, iv after 1 min by mass spectrometry analysis; type: ADME, organism-based; summary of the method: as §1
[31] = Drug excretion in Wistar rat urine at 0.67 umol, iv after 15 mins by mass spectrometry analysis; type: ADME, organism-based; conditions: read-out: Activity; summary of the method: as §3
[32] = Drug uptake in Wistar rat plasma at 0.67 umol, iv after 5 mins by mass spectrometry analysis; type: ADME, organism-based; summary of the method: as §1
Kidney [33] = assay: Drug uptake in Wistar rat kidney assessed by assuming kidney mass was 2.4 gram at 0.67 umol, iv after 5 mins by mass spectrometry analysis; type: ADME, organism-based; conditions: in vivo; summary of the method: as §2
[34] = Drug uptake in Wistar rat liver at 0.67 umol, iv after 1 min by mass spectrometry analysis; type: ADME, organism-based; conditions: read-out: Drug uptake; summary of the method: as §1
[35] = Metabolic stability in Wistar rat assessed as parent compound level in urine at 0.67 umol, iv after 15 mins by mass spectrometry analysis; type: ADME, organism-based; conditions: in vivo, 0.25 h; summary of the method: as §1
[36] = Drug uptake in Wistar rat urine assessed by assuming plasma volume was 8.8 mL at 0.67 umol, iv after 15 mins by mass spectrometry analysis; type: ADME, organism-based; conditions: in vivo, 0.25 h; summary of the method: as §1
[37] = Drug uptake in Wistar rat kidney at 0.67 umol, iv after 5 mins by mass spectrometry analysis; type: ADME, organism-based; conditions: read-out: Drug uptake; summary of the method: as §2
Kidney [38] = assay: Metabolic stability in Wistar rat assessed as parent compound level in kidney at 0.67 umol, iv after 1 min by mass spectrometry analysis; type: ADME, organism-based; conditions: in vivo; summary of the method: as §1
Liver [39] = assay: Drug uptake in Wistar rat liver assessed by assuming liver mass was 7 grams at 0.67 umol, iv after 1 min by mass spectrometry analysis; type: ADME, organism-based; conditions: in vivo; summary of the method: as §1
[40] = Elimination rate constant in Wistar rat plasma at 0.67 umol, iv; type: ADME, cell-free
Summary of the method: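 Rats received a 0.67 μmol iliac-vein bolus in saline under anaesthesia. Plasma amounts (nmol) at 15 s, 1, 5 and 15 min were obtained by recovery-corrected MS and fitted to y = y0 + a·e^(−kt). k is the first-order elimination constant, y0 the steady-state amount, and a the extrapolated t0 amount minus y0.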

Plasma [41] = assay: Metabolic stability in Wistar rat assessed as parent compound level in plasma at 0.67 umol, iv after 1 min by mass spectrometry analysis; type: ADME, organism-based; conditions: in vivo; summary of the method: as §1
[42] = Drug uptake in Wistar rat kidney at 0.67 umol, iv after 0.25 mins by mass spectrometry analysis; type: ADME, organism-based; conditions: read-out: Drug uptake; summary of the method: as §2
[43] = Drug uptake in Wistar rat plasma at 0.67 umol, iv after 0.25 mins by mass spectrometry analysis; type: ADME, organism-based; summary of the method: as §1
Plasma [44] = assay: Metabolic stability in Wistar rat assessed as parent compound level in plasma at 0.67 umol, iv after 0.25 mins by mass spectrometry analysis; type: ADME, organism-based; conditions: in vivo, 15 s; summary of the method: as §1
Liver [45] = assay: Drug uptake in Wistar rat liver assessed by assuming liver mass was 7 grams at 0.67 umol, iv after 15 mins by mass spectrometry analysis; type: ADME, organism-based; conditions: in vivo, 0.25 h; summary of the method: as §1

OC[C@H]1O[C@@H](Oc2cc3c(O)cc(O)cc3[o+]c2-c2ccc(O)c(O)c2)[C@H](O)[C@@H](O)[C@@H]1O [KUROMANIN]
Drug uptake (Liver [1]): 0.1 nmol
Stability (Liver [2]): 84.4 nmol
Stability [3]: 58.9 nmol
concentration at 0.25 h [4]: 0.1 µM
Stability (Liver [5]): 32.3 nmol
Ratio (Nucleic Acid [6]): 37
Stability (Kidney [7]): 73.1 nmol
concentration at 0.25 h [8]: 4.4 µM
Drug uptake (Liver [9]): 2.5 nmol
Stability (Kidney [10]): 52 nmol
concentration at 15 s [11]: 0.4 µM
concentration at 5 min [12]: 0.02 µM
concentration at 1 min [13]: 12.4 µM
Drug uptake (Kidney [14]): 10.6 nmol
Ratio (Nucleic Acid [15]): 12
Stability (Liver [16]): 43.6 nmol
concentration at 0.25 h [17]: 1.6 µM
Stability (Plasma [18]): 19.7 nmol
Stability (Plasma [19]): 17.2 nmol
dose excreted at 0.25 h [20]: < 0.1%
Ratio (Nucleic Acid [21]): 71.9
Drug uptake (Kidney [22]): 27.1 nmol
Drug uptake (Kidney [23]): 29.8 nmol
concentration at 0.25 h [24]: 317 µM
Stability (Liver [25]): 34.6 nmol
Ratio (Nucleic Acid [26]): 34.2
concentration at 0.25 h [27]: 2.3 µM
Drug uptake [28]: 0.4 nmol
Stability (Kidney [29]): 62.7 nmol
concentration at 1 min [30]: 5.7 µM
dose excreted at 0.25 h [31]: 6.2%
concentration at 5 min [32]: 1.6 µM
Drug uptake (Kidney [33]): 10.7 nmol
concentration at 1 min [34]: 0.4 µM
Stability [35]: 141 nmol
Drug uptake [36]: 41.3 nmol
concentration at 5 min [37]: 4.5 µM
Stability (Kidney [38]): 130.8 nmol
Drug uptake (Liver [39]): 2.5 nmol
k el [40]: 0.0317 s⁻¹
Stability (Plasma [41]): 55.8 nmol
concentration at 15 s [42]: 11.3 µM
concentration at 15 s [43]: 18.2 µM
Stability (Plasma [44]): 171.2 nmol
Drug uptake (Liver [45]): 0.4 nmol
